Measured values: ChEMBL document CHEMBL3526048, “In vitro metabolism of rivoglitazone, a novel peroxisome proliferator-activated receptor γ agonist, in rat, monkey, and human liver microsomes and freshly isolated hepatocytes” (Drug Metab Dispos, 2011)

Key:
[1] = Drug level in monkey hepatocytes treated with [14C]-rivoglitazone at 30 uM after 3 hrs by radio-HPLC/LC-MS/MS analysis; settings: cynomolgus monkey
Hepatocyte [2] = experiment: Drug level in human hepatocytes treated with [14C]-rivoglitazone at 30 uM after 3 hrs by radio-HPLC/LC-MS/MS analysis; assay type: ADME, cell-based
Procedure, shortened: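 Freshly isolated hepatocytes were suspended in HBSS at 2×10^6 viable cells/ml; trypan-blue viability was rat 88%, monkey 91 and 94%, human 66, 73 and 81%. Donors were rat (7 weeks, 170 g) and two male cynomolgus monkeys. Cells were incubated with [¹⁴C]rivoglitazone (30 μM) for 3 h at 37°C under 95% O₂/5% CO₂. Acetonitrile stop, sonication, samples pooled per species, supernatant analysed by radio-HPLC and LC-MS.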

Hepatocyte [3] = experiment: Drug level in rat hepatocytes treated with [14C]-rivoglitazone at 30 uM after 3 hrs by radio-HPLC/LC-MS/MS analysis; assay type: ADME, cell-based
[4] = Retention time of the compound by LC-MS/MS analysis; assay type: physicochemical
Procedure, shortened: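 LC-MS/MS used a YMC-Pack ODS-A column (1.5 × 150 mm, 5 μm) at 30°C, 0.1 ml/min. Mobile phase was water and acetonitrile, each with 0.01% TFA. Gradient: 12→60% B over 30 min, →90% B over 5 min, hold 5 min. Detection was UV 220 nm with positive ESI Q-TOF (capillary 3300 V, cone 45 V), collision energy 20 eV and xenon as collision gas.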

Liver microsome [5] = experiment: Drug level in Sprague-Dawley rat liver microsomes treated with [14C]-rivoglitazone at 20 uM after 2 to 4 hrs by radio-HPLC/LC-MS/MS analysis in presence of NADPH-generating system/SAM and UDPGA/SAM; assay type: ADME
Liver microsome [6] = experiment: Drug level in human liver microsomes treated with [14C]-rivoglitazone at 20 uM after 2 to 4 hrs by radio-HPLC/LC-MS/MS analysis in presence of NADPH-generating system/SAM and UDPGA/SAM; assay type: ADME
[7] = Drug level in cynomolgus monkey liver microsomes treated with [14C]-rivoglitazone at 20 uM after 2 to 4 hrs by radio-HPLC/LC-MS/MS analysis in presence of NADPH-generating system/SAM and UDPGA/SAM; assay type: ADME, Macaca fascicularis
Liver microsome [8] = experiment: Drug level in human liver microsomes treated with [14C]-rivoglitazone at 20 uM after 2 hrs by radio-HPLC/LC-MS/MS analysis in presence of NADPH-generating system/SAM; assay type: ADME
Procedure, shortened: (§1)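 Pooled male liver microsomes (1 mg/ml protein; rat from 94 Sprague-Dawley, monkey from 8 cynomolgus, human from 23 donors) were incubated with [¹⁴C]rivoglitazone (20 μM). Buffer: 10 mM potassium phosphate (pH 7.4). Cofactors: NADPH-generating system (2 mM NADP⁺, 20 mM G6P, 2 U/ml G6PDH, 10 mM MgCl₂), with or without 2 mM SAM. Incubation 2 h at 37°C with shaking; controls lacked NADPH system and SAM alone. Acetonitrile stop, radio-HPLC plus LC-MS.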

Hepatocyte [9] = experiment: Drug level in human hepatocytes treated with [14C]-rivoglitazone at 30 uM after 3 hrs by radio-HPLC/LC-MS/MS analysis in presence of NADPH-generating system/SAM; assay type: ADME, cell-based
Liver microsome [10] = experiment: Drug level in Sprague-Dawley rat liver microsomes treated with [14C]-rivoglitazone at 20 uM after 2 hrs by radio-HPLC/LC-MS/MS analysis in presence of NADPH-generating system/SAM; assay type: ADME
Procedure, shortened: as §1

[11] = Drug level in cynomolgus monkey liver microsomes treated with [14C]-rivoglitazone at 20 uM after 2 hrs by radio-HPLC/LC-MS/MS analysis in presence of NADPH-generating system/SAM; assay type: ADME, Macaca fascicularis
Procedure, shortened: as §1

[12] = test system: Hepatocyte (Macaca fascicularis); experiment: Drug level in monkey hepatocytes treated with [14C]-rivoglitazone at 30 uM after 3 hrs by radio-HPLC/LC-MS/MS analysis in presence of NADPH-generating system/SAM; settings: cynomolgus monkey
Hepatocyte [13] = experiment: Drug level in rat hepatocytes treated with [14C]-rivoglitazone at 30 uM after 3 hrs by radio-HPLC/LC-MS/MS analysis in presence of NADPH-generating system/SAM; assay type: ADME, cell-based
[14] = biological target: T1, UDP-glucuronosyltransferase 1A3 (Homo sapiens, UniProt P35503); experiment: Activity of human UGT1A3 expressed in microsomes isolated from baculovirus infected insect cell assessed as enzyme-mediated compound formation treated with [14C]-rivoglitazone at 20 uM after 4 hrs by radio-HPLC/LC-MS/MS analysis in presence of NADPH-generating system/SAM; assay type: ADME
T1 sequence (P35503 whole entry): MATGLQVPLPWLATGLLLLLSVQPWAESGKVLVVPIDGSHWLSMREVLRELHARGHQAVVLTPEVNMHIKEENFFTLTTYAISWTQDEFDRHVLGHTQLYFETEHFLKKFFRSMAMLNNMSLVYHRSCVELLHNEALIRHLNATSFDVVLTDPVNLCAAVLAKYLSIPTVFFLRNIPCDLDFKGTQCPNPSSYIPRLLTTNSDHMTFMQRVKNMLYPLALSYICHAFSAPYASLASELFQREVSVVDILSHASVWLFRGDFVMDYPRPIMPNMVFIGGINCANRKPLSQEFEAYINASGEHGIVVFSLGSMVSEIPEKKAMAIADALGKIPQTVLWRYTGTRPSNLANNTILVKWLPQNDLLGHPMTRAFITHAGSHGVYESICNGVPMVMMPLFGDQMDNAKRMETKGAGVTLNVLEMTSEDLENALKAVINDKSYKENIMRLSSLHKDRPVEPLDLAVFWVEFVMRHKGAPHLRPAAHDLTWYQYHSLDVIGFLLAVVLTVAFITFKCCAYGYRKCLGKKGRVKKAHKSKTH

[15] = Drug level in cynomolgus monkey liver microsomes treated with [14C]-rivoglitazone at 20 uM after 4 hrs by radio-HPLC/LC-MS/MS analysis in presence of UDPGA and UDPGA/SAM; assay type: ADME, Macaca fascicularis
Procedure, shortened: (§2)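 Pooled male liver microsomes (1 mg/ml; rat from 94 Sprague-Dawley, monkey from 8 cynomolgus, human from 23 donors) were pretreated with alamethicin (50 μg/mg protein, 15 min, ice). Incubation with [¹⁴C]rivoglitazone (20 μM) in 100 mM Tris-HCl (pH 7.5), 10 mM MgCl₂, 5 mM UDPGA, with or without 2 mM SAM, 4 h at 37°C. Controls lacked UDPGA and SAM alone. Radio-HPLC and LC-MS analysis.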

Liver microsome [16] = experiment: Drug level in human liver microsomes treated with [14C]-rivoglitazone at 20 uM after 4 hrs by radio-HPLC/LC-MS/MS analysis in presence of UDPGA and UDPGA/SAM; assay type: ADME
Procedure, shortened: as §2

[17] = Drug level in monkey hepatocytes treated with [14C]-rivoglitazone at 30 uM after 3 hrs by radio-HPLC/LC-MS/MS analysis in presence of UDPGA and UDPGA/SAM; settings: cynomolgus monkey
Hepatocyte [18] = experiment: Drug level in rat hepatocytes treated with [14C]-rivoglitazone at 30 uM after 3 hrs by radio-HPLC/LC-MS/MS analysis in presence of UDPGA and UDPGA/SAM; assay type: ADME, cell-based
[19] = biological target: T2, UDP-glucuronosyltransferase 2B7 (Homo sapiens, UniProt P16662); experiment: Activity of human UGT2B7 expressed in microsomes isolated from baculovirus infected insect cell assessed as enzyme-mediated compound formation treated with [14C]-rivoglitazone at 20 uM after 4 hrs by radio-HPLC/LC-MS/MS analysis in presence of NADPH-generating system/SAM; assay type: ADME
T2 sequence (P16662 whole entry): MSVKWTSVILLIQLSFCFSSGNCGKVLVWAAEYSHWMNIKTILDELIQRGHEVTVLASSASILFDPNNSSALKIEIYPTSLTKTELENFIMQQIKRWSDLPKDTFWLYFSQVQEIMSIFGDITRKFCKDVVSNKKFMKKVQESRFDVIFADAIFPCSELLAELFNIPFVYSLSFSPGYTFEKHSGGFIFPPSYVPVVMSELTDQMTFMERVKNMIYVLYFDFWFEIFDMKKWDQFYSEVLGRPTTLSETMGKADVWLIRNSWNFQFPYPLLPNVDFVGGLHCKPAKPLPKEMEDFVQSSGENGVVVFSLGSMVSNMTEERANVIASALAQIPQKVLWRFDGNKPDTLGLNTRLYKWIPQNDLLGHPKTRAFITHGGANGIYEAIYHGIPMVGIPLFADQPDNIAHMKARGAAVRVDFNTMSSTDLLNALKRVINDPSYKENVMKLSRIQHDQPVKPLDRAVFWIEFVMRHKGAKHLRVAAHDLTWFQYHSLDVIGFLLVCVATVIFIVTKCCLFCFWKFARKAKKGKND

Hepatocyte [20] = experiment: Drug level in human hepatocytes treated with [14C]-rivoglitazone at 30 uM after 3 hrs by radio-HPLC/LC-MS/MS analysis in presence of UDPGA and UDPGA/SAM; assay type: ADME, cell-based
Liver microsome [21] = experiment: Drug level in Sprague-Dawley rat liver microsomes treated with [14C]-rivoglitazone at 20 uM after 4 hrs by radio-HPLC/LC-MS/MS analysis in presence of UDPGA and UDPGA/SAM; assay type: ADME
Procedure, shortened: as §2

Row | Structure (SMILES) | Retention_time [4] [min] | Drug metabolism [14] | Drug metabolism [15] | Drug metabolism (Liver microsome [16]) | Drug metabolism [17] | Drug metabolism (Hepatocyte [18]) | Drug metabolism [19] | Drug metabolism (Hepatocyte [20]) | Drug metabolism (Liver microsome [21]) | other results
1 | Cn1c(COc2ccc(CC3SC(=O)NC3=O)cc2)nc2ccc(OS(=O)(=O)O)cc21 (stereo not drawn) | 18.9 | – | – | – | – | – | – | – | – | Drug metabolism [1]: metabolite_detected; Drug metabolism (Hepatocyte [2]): metabolite_detected; Drug metabolism (Hepatocyte [3]): metabolite_detected
2 | COc1ccc2nc(COc3ccc(CC(SC)C(=O)O)cc3)n(C)c2c1 (stereo not drawn) | 24.2 | – | – | – | – | – | – | – | – | Drug metabolism (Liver microsome [5]): metabolite_detected; Drug metabolism (Liver microsome [6]): metabolite_detected; Drug metabolism [7]: metabolite_detected
3 | COc1ccc2nc(COc3ccc(CC(SC)C(N)=O)cc3)n(C)c2c1 (stereo not drawn) | 20.4 | – | – | – | – | – | – | – | – | Drug metabolism (Liver microsome [8]): metabolite_detected; Drug metabolism (Hepatocyte [9]): metabolite_detected; Drug metabolism (Liver microsome [10]): metabolite_detected; Drug metabolism [11]: metabolite_detected; Drug metabolism [12]: metabolite_detected; Drug metabolism (Hepatocyte [13]): metabolite_detected
4 | COc1ccc2nc(COc3ccc(CC(SC(=O)N[C@@H]4O[C@H](C(=O)O)[C@@H](O)[C@H](O)[C@H]4O)C(=O)O)cc3)n(C)c2c1 (stereo partly drawn) | 17.3 | metabolite_detected | metabolite_detected | metabolite_detected | metabolite_detected | metabolite_detected | metabolite_detected | metabolite_detected | metabolite_detected | –
5 | COc1ccc2nc(COc3ccc(CC4SC(=O)N([C@@H]5O[C@H](C(=O)O)[C@@H](O)[C@H](O)[C@H]5O)C4=O)cc3)n(C)c2c1 (stereo partly drawn) | 19.8 | metabolite_detected | metabolite_detected | metabolite_detected | metabolite_detected | metabolite_detected | metabolite_detected | metabolite_detected | metabolite_detected | –
